Measured values gathered from unrelated publications.
Lines come from different studies, so protocols differ.
Target: High affinity nerve growth factor receptor (NTRK1, Homo sapiens, UniProt P04629)

| SMILES | observed | method | concentration | remaining binding |
| --- | --- | --- | --- | --- |
| CN(C)c1nccc(-c2cnc3ncccn23)n1 | binding | – | 1 µM | 72% |
| CN(c1ccnc(CNc2nc(Nc3ccc4c(c3)CC(=O)N4)ncc2C(F)(F)F)n1)S(C)(=O)=O | cell-free assay | competition with immobilised ligand | 1 µM | 10% |
| O=C(NCC1CCOCC1)c1n[nH]cc1NC(=O)c1c(F)cccc1F | binding | competition with immobilised ligand | 1 µM | 100% |
| CNC(=O)[C@@H]1CC[C@@H](n2c(-c3ccc4cnccc4c3)nc3ccc(C(=O)NCc4cccc(C(N)=O)c4)cc32)C1 | binding | competition with immobilised ligand | 1 µM | 92% |
| Cc1cc(Nc2nccc(C)n2)cc(-c2cnc([C@@]3(O)CC[C@H](C(=O)O)C(C)(C)C3)s2)c1 | binding | competition with immobilised ligand | 1 µM | 30.2% |
| O=C(NCCCN1CCOCC1)c1ccc(Nc2nccc(-c3cc4ccccc4s3)n2)cc1 | binding | competition with immobilised ligand | 1 µM | 19% |
| c1cncc(-c2cccc(Nc3nccc(NC4CCCCC4)n3)c2)c1 | binding | competition with immobilised ligand | 10 µM | 5.3% |
| Cc1nccc(COC(=O)N2C[C@@H]3[C@@H](CNC(=O)c4ccc5[nH]nnc5c4)[C@@H]3C2)n1 | cell-free assay | competition with immobilised ligand | 1 µM | 94% |
| N[C@@H]1CCN(c2nccc(-c3cnn4ncccc34)n2)C1 | binding | – | 1 µM | 93% |
| Nc1c(C(=O)NCc2ccc(C(=O)NCCCC3CCCCC3)cc2)cnn1-c1ccccc1 | cell-free assay | competition with immobilised ligand | 0.1 µM | 100% |
| CN1CCN(c2ccc(Nc3nccc(-c4cccc([N+](=O)[O-])c4)n3)cc2C(F)(F)F)CC1 | binding | – | 10 µM | 13% |
| C[C@@H]1CCN(c2nccc(-c3cnn4ncccc34)n2)C1 | binding | – | 1 µM | 61% |
| Cc1cnc(Nc2ccc(C(=O)N3CCC(N4CCCC4)CC3)cc2)nc1-c1cc2ccccc2s1 | binding | competition with immobilised ligand | 1 µM | 0.3% |
| F[C@@H]1CCN(c2nccc(-c3cnn4ncccc34)n2)C1 | binding | – | 1 µM | 86% |
| Cc1nc(N2CC[C@@H](O)C2)ncc1-c1cc(C(F)(F)F)cc2[nH]ncc12 | cell-free assay | competition with immobilised ligand | 1 µM | 56% |
| COc1ncc2cc3ccccc3nc2c1C#N | cell-free assay | competition with immobilised ligand | 5 µM | 100% |
